One assay concerns Staphylococcus aureus. Description: Antibacterial activity against Staphylococcus aureus ATCC 6538 after 18 hrs. The assay is classed as functional. The settings on record: ATCC 6538, 18 h. The essentials:
(§1)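 Broth microdilution in Mueller–Hinton medium, with the inoculum a 1/10 dilution of seed culture. Peptoids were dissolved in 50% MeOH/H2O to 1 mg/mL, added to the top row and serially diluted down the plate. Plates were incubated at 37 °C with shaking at 100 rpm for 18 h, with two peptoids per plate.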

In another assay the test system is Enterococcus faecalis. Briefly: Antibacterial activity against vancomycin-sensitive Enterococcus faecalis. The assay is classed as functional. The essentials:
as §1

Values after ≈ are worked out from the molar mass of the structure shown.

By MIC is commonly meant the least concentration at which growth counts as inhibited.

On to `C=CCOc1ccc(C[C@H](NC(C)=O)C(=O)N[C@@H](CCCCN)C(=O)N[C@H](CCCNC(=N)N)C(=O)N[C@@H](CC=C)C(=O)OCc2ccccc2)cc1.Cl.Cl`, for which the MIC in the assay with Staphylococcus aureus and with Enterococcus faecalis was above 125 µg/mL each time.

Take `C=CC[C@H](NC(=O)[C@@H](CCCNC(=N)N)NC(=O)[C@H](CCCCN)NC(=O)[C@H](Cc1ccc(-c2cc3ccccc3c3ccccc23)cc1)NC(C)=O)C(=O)OCc1ccccc1.Cl.Cl`: the minimum inhibitory concentration (MIC) with Staphylococcus aureus was 7.8 µg/mL; in the assay on Enterococcus faecalis, above 125 µg/mL.

`C=CC[C@H](NC(=O)[C@H](CCCCN)NC(=O)[C@H](Cc1ccc(-c2c3ccccc3cc3ccccc23)cc1)NC(C)=O)C(=O)OC.Cl`: the figures for the MIC in the assay with Staphylococcus aureus and against Enterococcus faecalis were 31.3 µg/mL and above 125 µg/mL, respectively.

Consider `C=CC[C@H](NC(=O)[C@H](CCCCN)NC(=O)[C@H](Cc1ccc(-c2cc3ccccc3c3ccccc23)cc1)NC(C)=O)C(=O)OC.Cl`, for which the MIC is 15.6 µg/mL against Staphylococcus aureus and above 125 µg/mL against Enterococcus faecalis.

As to `C=CC[C@H](NC(=O)[C@@H](CCCNC(=N)N)NC(=O)[C@H](CCCCN)NC(=O)[C@H](Cc1ccc(-c2c3ccccc3cc3ccccc23)cc1)NC(C)=O)C(=O)OCc1ccccc1.Cl.Cl`, the MIC in the assay with Staphylococcus aureus is 15.6 µg/mL; in the assay on Enterococcus faecalis it was above 125 µg/mL.

In the assay on Staphylococcus aureus, `CN[C@H](CC(C)C)C(=O)N[C@H]1C(=O)N[C@@H](CC(N)=O)C(=O)N[C@H]2C(=O)N[C@H]3C(=O)N[C@H](C(=O)N[C@H](C(=O)O)c4cc(O)cc(O)c4-c4cc3ccc4O)[C@H](O)c3ccc(c(Cl)c3)Oc3cc2cc(c3O[C@@H]2O[C@H](CO)[C@@H](O)[C@H](O)[C@H]2O[C@H]2C[C@](C)(N)[C@H](O)[C@H](C)O2)Oc2ccc(cc2Cl)[C@H]1O` [VANCOMYCIN] yielded an MIC of 1.95 µg/mL (≈ 1.35 µM).
